In brackets after ≈: the same amount, converted by molar mass. Activity calls are given as the source filed them. No cut-off for these calls is given here.
Legend:
Nilaparvata lugens [1] = test: Insecticidal activity against Nilaparvata lugens (brown planthopper) assessed as mortality at 25 degC after 72 hr at 100 mg/L; assay type: functional
Outline: (§1)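 Standard spray test with slight modification. Compounds dissolved in DMF, then serially diluted with water containing Triton X-80 (0.1 mg/L). Groups of 12 insects in glass Petri dishes sprayed with a Potter sprayer, air-dried, then held under normal rearing conditions (25±1 °C, […], 12 h light). Scored at 72 h on a 0–100 scale against a negative control, using kill count and size of live insects. Three replicates.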

Nilaparvata lugens [2] = test: Insecticidal activity against Nilaparvata lugens (brown planthopper) assessed as mortality at 25 degC after 72 hr at 20 mg/L; assay type: functional; outline: as §1
Myzus persicae [3] = test: Insecticidal activity against Myzus persicae (green peach aphid) assessed as mortality at 25 degC after 72 hr at 100 mg/L; assay type: functional
Myzus persicae [4] = test: Insecticidal activity against Myzus persicae (green peach aphid) assessed as mortality at 25 degC after 72 hr at 20 mg/L; assay type: functional
Myzus persicae [5] = test: Insecticidal activity against Myzus persicae (green peach aphid) assessed as mortality at 25 degC after 72 hr; assay type: functional
Myzus persicae [6] = test: Insecticidal activity against Myzus persicae (green peach aphid) assessed as mortality at 25 degC after 72 hr at 4 mg/L; assay type: functional
Nilaparvata lugens [7] = test: Insecticidal activity against Nilaparvata lugens (brown planthopper) assessed as mortality at 25 degC after 72 hr at 4 mg/L; assay type: functional; outline: as §1
Nilaparvata lugens [8] = test: Insecticidal activity against Nilaparvata lugens (brown planthopper) assessed as mortality at 25 degC after 72 hr; assay type: functional
[9] = Binding affinity to nicotinic acetylcholine receptor assessed as hydrogen bonding

| SMILES | mortality at 100 µg/mL (Nilaparvata lugens [1]) [%] | mortality at 20 µg/mL (Nilaparvata lugens [2]) [%] | mortality at 100 µg/mL (Myzus persicae [3]) [%] | mortality at 20 µg/mL (Myzus persicae [4]) [%] | LC100 (Myzus persicae [5]) [mg/L] | mortality at 4 µg/mL (Myzus persicae [6]) [%] | mortality at 4 µg/mL (Nilaparvata lugens [7]) [%] | LC50 (Nilaparvata lugens [8]) [µg/mL] | LC50 (Myzus persicae [5]; Myzus persicae, 72 h) [µg/mL] | Activity [9] |
| --- | --- | --- | --- | --- | --- | --- | --- | --- | --- | --- |
| CCN(Cc1ccc(Cl)nc1)C1=C([N+](=O)[O-])CN(CCCC(=O)OCCCCCCO)CN1C | 90 | 10 | 88 | 10 |  |  |  |  |  |  |
| CCN(Cc1ccc(Cl)nc1)C1=C([N+](=O)[O-])CN(C(C(=O)OCCO)C(C)C)CN1C (centres undefined) | 95 | 65 | 100 | 58 |  |  |  |  |  |  |
| CCN(Cc1ccc(Cl)nc1)C1=C([N+](=O)[O-])CN(CC(=O)OCCCCCO)CN1C | 90 | 23 | 100 | 25 |  |  |  |  |  |  |
| CCN(Cc1ccc(Cl)nc1)C1=C([N+](=O)[O-])CN(C(Cc2ccc(O)cc2)C(=O)OCCO)CN1C (single isomer, unassigned; (+)) | 80 | 15 | 85 | 10 |  |  |  |  |  |  |
| CCN(Cc1ccc(Cl)nc1)/C(=C/[N+](=O)[O-])NC [NITENPYRAM] | 100 | 100 | 100 | 100 | 0.129 | 100 | 100 |  |  |  |
| CCN(Cc1ccc(Cl)nc1)C1=C([N+](=O)[O-])CN(C(C(=O)OCCO)c2ccc(Cl)cc2)CN1C (centres undefined) | 95 | 25 | 95 | 25 |  |  |  |  |  |  |
| CCN(Cc1ccc(Cl)nc1)C1=C([N+](=O)[O-])CN(CC(=O)OCCCCO)CN1C | 95 | 30 | 100 | 33 |  |  |  |  |  |  |
| CCN(Cc1ccc(Cl)nc1)C1=C([N+](=O)[O-])CN(CCC(=O)OCCCO)CN1C | 100 | 98 | 100 | 100 |  | 55 | 70 |  |  |  |
| CCN(Cc1ccc(Cl)nc1)C1=C([N+](=O)[O-])CN(CCC(=O)OCCCCO)CN1C | 100 | 80 | 100 | 83 |  |  |  |  |  |  |
| CCN(Cc1ccc(Cl)nc1)C1=C([N+](=O)[O-])CN(CC(=O)OCCO)CN1C | 100 | 50 | 100 | 58 |  |  |  |  |  |  |
| CCC(C)C(C(=O)OCCO)N1CC([N+](=O)[O-])=C(N(CC)Cc2ccc(Cl)nc2)N(C)C1 (single isomer, unassigned; (+)) | 100 | 95 | 100 | 95 |  | 30 | 35 |  |  |  |
| CCN(Cc1ccc(Cl)nc1)C1=C([N+](=O)[O-])CN(CCCC(=O)OCCCO)CN1C | 100 | 80 | 100 | 92 |  |  |  |  |  |  |
| CCN(Cc1ccc(Cl)nc1)C1=C([N+](=O)[O-])CN(CC(=O)OCCCO)CN1C | 100 | 45 | 100 | 50 |  |  |  |  |  |  |
| CCN(Cc1ccc(Cl)nc1)C1=C([N+](=O)[O-])CN(CCC(=O)OCCCCCCO)CN1C | 90 | 25 | 95 | 33 |  |  |  |  |  |  |
| CCN(Cc1ccc(Cl)nc1)C1=C([N+](=O)[O-])CN(CC(=O)OCCCCCCO)CN1C | 90 | 15 | 95 | 10 |  |  |  |  |  |  |
| CCCOC(=O)CCN1CC([N+](=O)[O-])=C(N(CC)Cc2ccc(Cl)nc2)N(C)C1 | 100 | 100 |  |  |  |  | 75 |  |  |  |
| CCN(Cc1ccc(Cl)nc1)C1=C([N+](=O)[O-])CN(C(CC(C)C)C(=O)OCCO)CN1C (centres undefined) | 100 | 100 | 100 | 100 |  | 100 | 95 | 0.17 (≈ 0.362 µM) | 0.17 (≈ 0.362 µM) | Active |
| CCN(Cc1ccc(Cl)nc1)C1=C([N+](=O)[O-])CN(C(C)C(=O)OCCO)CN1C (single isomer, unassigned; (+)) | 95 | 45 | 100 | 40 |  |  |  |  |  |  |
| CCN(Cc1ccc(Cl)nc1)C1=C([N+](=O)[O-])CN(CCC(=O)OC(C)C)CN1C | 100 | 100 |  |  |  |  | 70 |  |  |  |
| CCN(Cc1ccc(Cl)nc1)C1=C([N+](=O)[O-])CN(C(CC(C)C)C(=O)OC)CN1C (centres undefined) | 100 | 100 |  |  |  |  | 50 | 0.216 (≈ 0.491 µM) |  |  |
| CCN(Cc1ccc(Cl)nc1)C1=C([N+](=O)[O-])CN(CCCC(=O)OCCO)CN1C | 100 | 90 | 100 | 100 |  | 10 |  |  |  |  |
| CCN(Cc1ccc(Cl)nc1)C1=C([N+](=O)[O-])CN(CCC(=O)OCCCCCO)CN1C | 100 | 40 | 98 | 50 |  |  |  |  |  |  |
| CCN(Cc1ccc(Cl)nc1)C1=C([N+](=O)[O-])CN(C(Cc2ccccc2)C(=O)OCCO)CN1C (centres undefined) | 80 | 20 | 90 | 15 |  |  |  |  |  |  |
| CCN(Cc1ccc(Cl)nc1)C1=C([N+](=O)[O-])CN(CCCC(=O)OCCCCO)CN1C | 100 | 78 | 95 | 70 |  |  |  |  |  |  |
| CCN(Cc1ccc(Cl)nc1)C1=C([N+](=O)[O-])CN(CCCC(=O)OCCCCCO)CN1C | 98 | 15 | 95 | 25 |  |  |  |  |  |  |
| CCN(Cc1ccc(Cl)nc1)C1=C([N+](=O)[O-])CN(CCC(=O)OCCO)CN1C | 100 | 100 | 100 | 100 |  | 100 | 100 | 0.154 (≈ 0.36 µM) |  | Active |

— ChEMBL document CHEMBL3046282, “Synthesis, insecticidal activity, crystal structure, and molecular docking studies of nitenpyram analogues with an ω-hydroxyalkyl ester arm anchored on the tetrahydropyrimidine ring” (2012)
